In ChEMBL document CHEMBL4477209, “Indole-2-carboxamide-based MmpL3 Inhibitors Show Exceptional Antitubercular Activity in an Animal Model of Tuberculosis Infection” (J Med Chem, 2016):
Converted amounts (≈) assume the structure as drawn. The source made the active and inactive calls. The calls are words filed in the database; no cut-off is given here.

Legend:
[1] = Mean residence time (last) in BALB/c mouse plasma at 100 mg/kg administered via oral gavage by LC-MS analysis; type: ADME, organism-based
Outline: (§1)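 Female BALB/c mice (20 g), single oral gavage dose of 100 mg/kg. Cardiac blood and lungs taken at 0, 0.25, 0.5, 1, 2, 4, 8 and 24 h (n = 3 per time point). Plasma separated by centrifugation; lungs bead-beaten in water and supernatant recovered. Drug quantified by LC-MS/MS against an indole-2-carboxamide internal standard. Parameters derived by noncompartmental analysis.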

[2] = AUClast in BALB/c mouse lung at 100 mg/kg administered via oral gavage after 0.25 to 24 hrs by LC-MS analysis; type: ADME, organism-based; conditions: in vivo; outline: as §1
[3] = Cmax in BALB/c mouse plasma at 100 mg/kg administered via oral gavage after 0.25 to 24 hrs by LC-MS analysis; type: ADME, organism-based; design: dose 100 mg/kg, route oral; outline: as §1
[4] = AUMClast in BALB/c mouse plasma at 100 mg/kg administered via oral gavage after 0.25 to 24 hrs by LC-MS analysis; type: ADME, organism-based; conditions: in vivo; outline: as §1
[5] = Oral bioavailability in BALB/c mouse at 100 mg/kg administered as single dose for 30 to 120 mins followed by Mycobacterium tuberculosis H37Rv addition to compound treated serum incubated for 7 days by alamar blue reagent based serum inhibition titration assay; type: ADME, organism-based; conditions: in vivo
Outline: (§2)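 Six-week-old female BALB/c mice (20 g) given one oral dose as suspension in 0.5% CMC in water; isoniazid 10 mg/kg as positive control, vehicle as negative. Serum collected at 30, 60 and 120 min, pooled from three mice per time point, 2-fold serially diluted. 10^4 CFU H37Rv added per well, 7 days at 37 °C. alamarBlue added for 16−18 h, fluorescence read at Ex544/Em590 and plotted against serum titration.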

[6] = system: Mycobacterium tuberculosis; test: (§3) Antimycobacterial activity against Mycobacterium tuberculosis H37Rv grown on serum of 100 mg/kg, po treated BALB/c mouse for 30 to 120 mins assessed as reduction in bacterial growth followed by bacterial addition incubated for 7 days by alamar blue reagent based serum inhibition titration assay; type: functional, organism-based; outline: as §2
[7] = Tmax in BALB/c mouse lung at 100 mg/kg administered via oral gavage after 0.25 to 24 hrs by LC-MS analysis; type: ADME, organism-based
Outline: (§4)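 Female BALB/c mice (20 g) got a single 100 mg/kg oral gavage dose. Three animals were sacrificed per time point at 0, 0.25, 0.5, 1, 2, 4, 8 and 24 h. Cardiac blood was spun at 12 000g, 4 °C for plasma. Lungs were bead-beaten in water and the supernatant taken. Both matrices were quantified by LC-MS/MS with an indole-2-carboxamide internal standard. Parameters came from noncompartmental analysis.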

[8] = AUMClast in BALB/c mouse lung at 100 mg/kg administered via oral gavage after 0.25 to 24 hrs by LC-MS analysis; type: ADME, organism-based; conditions: in vivo; outline: as §1
[9] = system: Mycobacterium tuberculosis; test: Antimycobacterial activity against Mycobacterium tuberculosis H37Rv infected in BALB/c mouse model assessed as reduction in CFU counts in lung at 100 mg/kg administered daily via oral gavage for 5 days per week measured after 28 days post dosage relative to control; type: functional
Outline: (§5)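 Female BALB/c mice, 4-6 weeks old, aerosol-infected with H37Rv (about 10^3 CFU); five mice taken on day 1 for lung implantation CFU. From day 1, 12.5, 25, 50 or 100 mg/kg in 0.5% carboxymethylcellulose by daily oral gavage, 5 days/week. Ethambutol 100 mg/kg as positive control, untreated infected mice as negative, 5 mice per group. Lung homogenates plated on 7H11 selective agar on days 14 and 28.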

[10] = Tmax in BALB/c mouse plasma at 100 mg/kg administered via oral gavage after 0.25 to 24 hrs by LC-MS analysis; type: ADME, organism-based; outline: as §4
[11] = system: Mycobacterium tuberculosis; test: Antimycobacterial activity against Mycobacterium tuberculosis H37Rv infected in BALB/c mouse model assessed as protection against mouse mortality at 12.5 to 100 mg/kg administered daily via oral gavage for 5 days per week measured after 14 to 28 days post dosage; type: functional, organism-based
[12] = system: Mycobacterium tuberculosis; test: Antimycobacterial activity against Mycobacterium tuberculosis H37Rv infected in BALB/c mouse model assessed as reduction in CFU counts in lung at 100 mg/kg administered daily via oral gavage for 5 days per week measured after 14 days post dosage relative to control; type: functional; outline: as §5
[13] = Cmax in BALB/c mouse lung at 100 mg/kg administered via oral gavage after 0.25 to 24 hrs by LC-MS analysis; type: ADME, organism-based; design: dose 100 mg/kg, route oral; outline: as §1
[14] = system: Mycobacterium tuberculosis; test: Antimycobacterial activity against Mycobacterium tuberculosis H37Rv infected in BALB/c mouse model assessed as reduction in CFU counts in lung at 200 mg/kg administered daily via oral gavage for 5 days per week measured after 28 days post dosage relative to control; type: functional
Outline: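 Bactericidal-dose model in aerosol-infected BALB/c mice given 25, 50, 100 or 200 mg/kg orally in 0.5% carboxymethylcellulose in water for 4 weeks. Lung CFU compared with the count at treatment initiation; survival also recorded.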

[15] = AUClast in BALB/c mouse plasma at 100 mg/kg administered via oral gavage after 0.25 to 24 hrs by LC-MS analysis; type: ADME, organism-based; design: dose 100 mg/kg, time 0.25-24 hr, route oral; outline: as §1
[16] = Mean residence time (last) in BALB/c mouse lung at 100 mg/kg administered via oral gavage by LC-MS analysis; type: ADME, organism-based; outline: as §1
[17] = system: Mycobacterium tuberculosis H37Rv; test: Inhibition of MmpL3 in clinical isolates of drug sensitive Mycobacterium tuberculosis H37Rv after 7 to 14 days by alamar blue assay
Vero = test: Cytotoxicity against african green monkey Vero cells; type: cell-based; conditions: Chlorocebus sabaeus
[18] = Oral bioavailability in BALB/c mouse at 100 mg/kg administered for 30 to 120 mins followed by Mycobacterium tuberculosis H37Rv addition to compound treated serum incubated for 7 days by alamar blue reagent based serum inhibition titration assay; type: ADME, organism-based; conditions: in vivo; outline: as §2
[19] = system: Mycobacterium tuberculosis; test: Inhibition of MmpL3 in clinical isolates of drug sensitive Mycobacterium tuberculosis V4207 after 7 to 14 days by alamar blue assay
[20] = Selectivity index, ratio of IC50 for african green monkey Vero cells to MIC for clinical isolates of Mycobacterium tuberculosis; type: toxicity; conditions: read-out: Selectivity Index
[21] = system: Mycobacterium tuberculosis; test: as §3, with “isolated from” for “of”; type: functional, organism-based; outline: as §2

For `CC1(C)CCC(NC(=O)c2cc3c(Cl)cc(Cl)cc3[nH]2)CC1`, the MRT last [1] was 6.47 h, the AUClast [2] was 18.1 µg·h/g and the Cmax [3] was 670 ng/mL. The AUMClast [4] was 36.4 hr.hr.ug/ml, the Drug uptake [5] was “Active” and the Activity [6] was “Active”. The Tmax [7] was 2 h, the AUMClast [8] was 150 hr2.ug/g and the Activity [9] was 1.08 log10CFU. The Tmax [10] was 2 h, the Activity [11] was “Active” and the Activity [12] was 0.45 log10CFU. For the same molecule, the Cmax [13] was 1300 ng/g, the Activity [14] was “inactive” and the AUC(0-t) [15] was 5620 ng·h/mL. It also gave an MRT last [16] of 8.3 h.

Molecule `Cc1cc(C)c2cc(C(=O)NC3CCCCCCC3)[nH]c2c1` has an MIC90 [17] of 0.013 µM (≈ 0.00388 µg/mL).

For `O=C(NC12CC3CC(CC(C3)C1)C2)c1cc2c(Cl)cc(Cl)cc2[nH]1`, the Drug uptake [5] was “Not Active”, the Activity [6] was “inactive” and the MIC90 [17] was 0.011 µM (≈ 0.004 µg/mL).

Work on `C[C@@H](NC(=O)c1cc2c(Cl)cc(Cl)cc2[nH]1)C1CCCCC1` yielded an MIC90 [17] of 5.9 µM (≈ 2 µg/mL).

With `Nc1ccc2[nH]c(C(=O)NC3CCCCCCC3)cc2c1` the MIC90 [17] was 80 µM (≈ 22.8 µg/mL).

For `C[C@@H]1[C@H]2C[C@@H](C[C@H]1NC(=O)c1cc3c(Cl)cc(Cl)cc3[nH]1)C2(C)C`, the IC50 (Vero) was 43.8 µM, the Drug uptake [18] was “Active” and the MIC [19] was 43 µM (≈ 15.7 µg/mL). For the same molecule, the selectivity ratio [20] was 2080, the MIC90 [17] was 0.021 µM (≈ 0.00767 µg/mL) and the Activity [21] was “Active”.

Molecule `Cc1cc(C)c2[nH]c(C(=O)NC3CCCCCCC3)cc2c1` has an MIC90 [17] of 0.21 µM (≈ 0.0627 µg/mL).

`C[C@@H]1[C@@H](NC(=O)c2cc3c(F)cc(F)cc3[nH]2)C[C@H]2C[C@@H]1C2(C)C` showed an MIC90 [17] of 0.19 µM (≈ 0.0632 µg/mL).

Molecule `Cc1cc(C)c2[nH]c(C(=O)NC3CCCCCC3)cc2c1` has an MIC90 [17] of 3.5 µM (≈ 0.995 µg/mL).

Molecule `CCCCCCCCNC(=O)c1cc2c(Cl)cc(Cl)cc2[nH]1` has an MIC90 [17] of over 300 µM.

Molecule `COc1cc(OC)c2cc(C(=O)NC3CCCCCC3)[nH]c2c1` has an MIC90 [17] of 3.2 µM (≈ 1.01 µg/mL).

For `C[C@@H](NC(=O)c1cc2c(F)cc(F)cc2[nH]1)C1CCCCC1`, the MIC90 [17] was 13 µM (≈ 3.98 µg/mL).

`CC(C)=CCC/C(C)=C/CNC(=O)c1cc2c(Cl)cc(Cl)cc2[nH]1` gave an MIC90 [17] of 11 µM (≈ 4.02 µg/mL).

With `O=C(NC1CCCCCCC1)c1cc2c(Cl)cc(Cl)cc2[nH]1` the IC50 (Vero) was 23.5 to 47 µM, the Drug uptake [18] was “Active” and the MIC [19] was 11 µM (≈ 3.73 µg/mL). For the same molecule, the selectivity ratio [20] was 2140 to 4270, the MIC90 [17] was 0.011 µM (≈ 0.00373 µg/mL) and the Activity [21] was “Active”.

In the case of `Cc1cc(C)c2cc(CNC3CCCCCCC3)[nH]c2c1`, the MIC90 [17] is reported as 0.31 µM (≈ 0.0882 µg/mL).

For `Cc1cccc2cc(C(=O)NC3CCCCCC3)[nH]c12`, the MIC90 [17] was 30 µM (≈ 8.11 µg/mL).

`Cc1cccc2[nH]c(C(=O)NC3CCCCCCC3)cc12` showed an MIC90 [17] of 0.11 µM (≈ 0.0313 µg/mL).

In the case of `Cc1ccc2[nH]c(C(=O)NC3CCCCCC3)cc2c1`, the MIC90 [17] is reported as 7.4 µM (≈ 2 µg/mL).

With `O=C(NC12CC3CC(CC(C3)C1)C2)c1cc2ccc(Br)cc2[nH]1` the MIC90 [17] was 0.042 µM (≈ 0.0157 µg/mL).

`CC1(C)[C@@H]2CC[C@@H](CNC(=O)c3cc4c(Cl)cc(Cl)cc4[nH]3)[C@H]1C2` gave an MIC90 [17] of 175 µM (≈ 63.9 µg/mL).
